Assay outcomes from PubChem BioAssay.
The list is not random: actives were taken first. Their share in the collection is about 2.5%.
HTRA1 inhibitor – inhibitors of human serine peptidase HTRA1 | Q92743 | recombinant HTRA1, FP-rhodamine activity-based probe, fluorescence polarization | inhibition, % at 5.96 µM | 0.5% of 340,000 active | AID 504803; in the data active = inhibition above about 36%
PRMT1 FP inh – PRMT1 (human) inhibition, primary screen | Q99873 | recombinant PRMT1, activity-based probe fluorescence polarization | inhibition, % at 2.79 µM | 1.3% of 370,000 active | AID 652257;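 active = inhibition above about 21% made by adding two undisclosed values, limit read from the data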
TCR CD3 inh – blocks the human TCR-CD3 interaction. TAMRA-labeled TCR probe fluorescence, biochemical. inhibition, % at 9.4 µM. 0.37% of 360,000 active. AID 651800; in the data active = inhibition above about 19%;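 note: recombinant mutant TCR 2C K166C tagged with TAMRA read by polarization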
SIAE primary – human SIAE inhibition, primary screen | Q9HAT2 | SIAE FP-Rh probe binding, fluorescence polarization | inhibition, % at 9.66 µM | 0.69% of 370,000 active;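 active = inhibition above a cutoff: mean of compounds within the control limits plus 3 SD of those, cut at about 17% in these data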
Target sequence (Q9HAT2 whole entry, looked up): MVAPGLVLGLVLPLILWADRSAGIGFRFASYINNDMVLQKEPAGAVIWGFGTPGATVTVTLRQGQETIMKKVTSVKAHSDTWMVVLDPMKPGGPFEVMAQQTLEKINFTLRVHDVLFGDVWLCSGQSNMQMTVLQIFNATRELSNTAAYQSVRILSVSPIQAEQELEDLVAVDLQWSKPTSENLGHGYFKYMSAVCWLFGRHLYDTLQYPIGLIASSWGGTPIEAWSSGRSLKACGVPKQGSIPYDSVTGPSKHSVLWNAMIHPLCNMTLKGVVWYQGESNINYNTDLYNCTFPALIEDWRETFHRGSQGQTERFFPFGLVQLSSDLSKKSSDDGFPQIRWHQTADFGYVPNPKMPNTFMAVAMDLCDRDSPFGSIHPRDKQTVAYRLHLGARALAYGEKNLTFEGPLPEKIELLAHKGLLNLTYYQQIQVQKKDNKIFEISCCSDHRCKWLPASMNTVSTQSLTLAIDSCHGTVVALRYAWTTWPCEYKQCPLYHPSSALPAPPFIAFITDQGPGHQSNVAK
mABHD4 FP – inhibitors of mouse ABHD4; inhibition, % at 8.92 µM; purified mABHD4, FP-Rh probe fluorescence polarization; AID 720543; Q8VD66; 0.54% of 370,000 active;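 active = inhibition exceeding the mean over every tested compound plus 3 SD, cut at about 30% in these data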
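Test system: mABHD4 protein | Buffer or medium: HEPES pH 7.0 buffer, 150 mM NaCl, 0.01% Pluronic F-127 | Probe or stimulus: FP-Rh fluorescent activity-based probe, added after compound pre-incubation | Timing: Pre-incubation 45 min, probe exposure 60 min, at 25 °C | Technique: Fluorescence polarization, excitation 525 nm, emission 598 nm, BODIPY TMR filters | Repeats: Single well per compound (singlicate)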
SIAE confirm – human SIAE inhibition, confirmation; shares compounds with SIAE primary; SIAE FP-Rh activity-based probe, fluorescence polarization; 13% of 2,300 active; AID 1117263; inhibition, % at 9.66 µM;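 active = mean inhibition of the replicates above the hit cutoff set in the primary screen, cut at about 17% in these data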;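 note: inhibitors lower polarization as more probe stays unbound to SIAE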
Of the large screens only hits and unclear results are named; the others gave an inactive call (follow-up assays come after a bar, where shown).

COc1ccc(C2CC(=O)C(c3cccc(C)c3)=CN2Cc2ccccc2)cc1 (stereo unspecified)	none (no result: HTRA1 inhibitor)
CCOC(=O)[C@]12CCCC3=C1N(CCC3)C(=O)[C@@H](CC(=O)N1CCCC1)C2	none (no result: HTRA1 inhibitor, TCR CD3 inh)
COc1ccc(-n2nnnc2C2c3ccccc3C(=O)N2C2CCN(Cc3ccccc3)CC2)cc1 (stereo unspecified)	SIAE primary 21 (no result: HTRA1 inhibitor) | SIAE confirm inactive
COc1ccc(C(=O)NCC(=O)OCc2c(Cl)cccc2Cl)cc1OC	none
Oc1[nH]c2ccccc2c1N=Nc1ccccc1Cl	none
O=C(CN1C(=O)NC2(CCCCC2)C1=O)NCc1cccs1	none
COc1ccc(CNc2ncc(-c3ccc(F)cc3)n2C)c2ccccc12	SIAE primary 18 | SIAE confirm inactive
Cc1ccccc1CN1CCCCC(NC(=O)Nc2cccc(F)c2)C1=O (stereo unspecified)	none (no result: HTRA1 inhibitor, TCR CD3 inh)
COc1cc2[nH]c(=S)nc(NCCCOC(C)C)c2cc1OC	SIAE primary 24 | SIAE confirm inactive
COc1ccc(-c2nc(C)sc2CC(=O)O)cc1OC	SIAE primary 18 | SIAE confirm inactive
Cc1ccc(-n2ncc3c(SCC(N)=O)ncnc32)cc1C	none
CNC(=S)N1CCc2ccccc2C1	SIAE primary 30 | SIAE confirm inactive
COc1ccc(NC(=O)CSc2nnc(Cn3cnc4ccccc43)o2)cc1	SIAE primary 18 | SIAE confirm inactive
CCCCCC(=O)Nc1ccc2oc(-c3cncc(Br)c3)nc2c1	SIAE primary 36 | SIAE confirm inactive
O=C(C[C@H]1CC[C@H]2[C@@H](COC[C@@H](O)CN2S(=O)(=O)c2ccc(F)cc2)O1)N[C@@H]1CCN(Cc2ccccc2)C1	none (no result: HTRA1 inhibitor)
O=[N+]([O-])c1cccc(/C=N/n2c(COc3ccccc3)n[nH]c2=S)c1	none
CC1C2NC(=O)N(Cc3ccccc3)C1(C)Oc1ccccc12 (stereo unspecified)	none
COc1ccc(/C=C2/CSC/C(=C/c3ccc(OC)c(OC)c3)C2=O)cc1OC	none
COC(=O)CSc1nc(-c2ccc(F)cc2)cc(C(F)(F)F)n1	SIAE primary 28 | SIAE confirm inactive
COc1ccccc1N1CCN(S(=O)(=O)c2ccc3c(c2)CCC(=O)N3)CC1	none (no result: HTRA1 inhibitor, TCR CD3 inh)
COc1ccc(Cc2nnc(N)s2)cc1	SIAE primary 17 | SIAE confirm inactive
COc1ccccc1CNc1nc(NC(C)C)nc2cc(-c3ccccc3)sc12	SIAE primary 22 (no result: HTRA1 inhibitor) | SIAE confirm 28
O=C(CN1C(=O)NC2(CCCC2)C1=O)N1CCCSC1=Nc1ccccc1	SIAE primary 23 | SIAE confirm 69
O=C1CC(C(F)(F)F)=NN1	none (no result: HTRA1 inhibitor)
CCC(C)[C@H](NC(=O)Nc1ccccc1F)C(=O)OC (stereo partly specified)	SIAE primary 22 | SIAE confirm inactive
CCOC(=O)/C(=N/Nc1ccc(OC)cc1)Sc1nnc(CCc2ccccc2)n1-c1ccccc1	SIAE primary 17 | SIAE confirm inactive
CCOC(=O)c1cnc(SCC(=O)OCC(=O)N(CC)C2CCS(=O)(=O)C2)nc1N (stereo unspecified)	none
O=C1[C@@H]2CSCN2C(=O)CN1Cc1ccccc1F	SIAE primary 19 | SIAE confirm inactive
CCCc1nc2ccccc2c(C(=O)OCC(=O)NC2CC2)c1CC	SIAE primary 25 | SIAE confirm inactive
CC(=O)Nc1ccc(N2C(=O)CC(Sc3nc4ccccc4s3)C2=O)cc1 (stereo unspecified)	none
CC(C)(C)c1ccc(/C=C/C(=O)c2ccc(NC3=NCCCS3)cc2)cc1	SIAE primary 21 | SIAE confirm inactive
O=C(NCc1ccc(Cl)nc1)c1ccc2nc([C@@H]3O[C@H](CO)[C@H](O)[C@H](O)[C@H]3O)[nH]c2c1	none (no result: HTRA1 inhibitor)
COC(=O)[C@H](C)NC(=O)Nc1ccccc1F	none
CSc1nnc(NC(=O)c2ccc3c(c2)OCO3)s1	none
COc1ccc(CN(C(=O)COc2ccccc2)c2ccccc2C(=O)O)cc1	none
C=C(C)CNC(=S)NN=C1c2ccccc2-c2ccccc21	none (no result: PRMT1 FP inh, TCR CD3 inh, SIAE primary, mABHD4 FP)
CC(=O)c1cccc(NC(=S)NC2CCCCC2)c1	SIAE primary 19 | SIAE confirm inactive
O=c1c2oc3ccccc3c2ncn1Cc1ccc(F)cc1	none
